Results taken from PMC7750258 (Progress in neuro-psychopharmacology & biological psychiatry, 2020).
Read-outs that look alike come from different tables or passages of the source.

What was measured:
ICR mice [1] = assay: Cannabinoid tetrad: rectal temperature; type: in vivo; settings: for effect on body temperature: ICR mice of both sexes; for Body Temperature ED50 (± SEM): i.p., n=6, maximal effect −6°C
In short: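 Adult drug-naïve ICR mice of both sexes (n=6 per sex per dose) received vehicle or test compound. Baseline rectal temperature was taken before injection. Temperature was re-measured immediately after a 10 min locomotor session that began 30 min post-injection. […] It came from least-squares linear regression on the linear part of the dose-effect curve against log10 dose.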

ICR mice [2] = assay: Cannabinoid tetrad: ring immobility; type: in vivo; settings: for effect on ring immobility: ICR mice of both sexes; for Ring Immobility ED50 (± SEM): i.p., n=6, maximal effect 100% immobility
In short: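 Drug-naïve adult ICR mice, males and females (n=6 per sex per dose), were dosed with vehicle or test compound. At 50 min post-injection each mouse was placed on an elevated ring. Time spent immobile over 5 min was divided by 300 s and multiplied by 100 to give percent immobility.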

ICR mice [3] = assay: Cannabinoid tetrad: locomotor activity; type: in vivo; settings: female and male ICR mice, i.p., 10 min session 30 min after injection
C57BL/6J mice = assay: THC drug discrimination in mice; type: in vivo; settings: for ED50 (± SEM), THC drug discrimination: compound alone, i.p. 30 min pre-session; for substitution for the THC training dose: mice of both sexes
rats = settings: ref Tseng and Craft (2001); cited from earlier work
CB1 receptor [4] = target: T1, CB1 receptor (Mus musculus, UniProt P47746); assay: [3H]CP55,940 displacement binding in mouse cerebellar membranes; design: species or system ICR mice; settings: read-out: CB1 Binding Affinity (Ki in nM), cerebellum, N = 4 / value
T1 sequence (P47746 whole entry): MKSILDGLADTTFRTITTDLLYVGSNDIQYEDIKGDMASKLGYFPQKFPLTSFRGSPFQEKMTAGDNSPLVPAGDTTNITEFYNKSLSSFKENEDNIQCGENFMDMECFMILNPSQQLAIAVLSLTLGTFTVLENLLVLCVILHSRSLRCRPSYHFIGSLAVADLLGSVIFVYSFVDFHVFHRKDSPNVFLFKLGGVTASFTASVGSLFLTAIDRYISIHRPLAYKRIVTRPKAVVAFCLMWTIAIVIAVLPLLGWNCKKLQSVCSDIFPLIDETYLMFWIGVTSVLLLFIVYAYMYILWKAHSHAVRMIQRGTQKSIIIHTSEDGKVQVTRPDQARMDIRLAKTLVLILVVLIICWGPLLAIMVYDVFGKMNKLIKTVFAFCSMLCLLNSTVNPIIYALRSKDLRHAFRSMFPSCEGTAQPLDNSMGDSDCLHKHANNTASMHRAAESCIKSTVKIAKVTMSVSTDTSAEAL

[5] = ref Huestis, 2007; Mazur et al., 2009; cited from earlier work
CB1 receptor [6] = target: T1, CB1 receptor; assay: Agonist-stimulated [35S]GTPγS binding in mouse cerebellar membranes; type: biochemical, ICR mice; settings: mouse cerebellum, both sexes
CB1 receptor [7] = target: CB1 receptor (Rattus norvegicus, UniProt P20272); assay: Agonist-stimulated [35S]GTPγS binding in rat cerebellar membranes; type: biochemical, Sprague-Dawley rats; settings: rat cerebellum, both sexes
Chain of CB1 receptor (Rattus norvegicus, UniProt P20272) (P20272 whole entry): as the sequence (P47746 whole entry) above, with D95E counted along it

Sprague-Dawley rats = assay: THC drug discrimination in rats; type: in vivo

For “11-OH-Δ^9-tetrahydrocannabinol [11-OH-THC]”, the “effect on body temperature” value (ICR mice [1]) was “decreases in body temperature”, the “greater potency than THC, hypothermia” value (ICR mice [1]; ICR mice, range across sexes) was 7- to 31 fold and the “Body Temperature ED50 (± SEM)” value (ICR mice [1]; female ICR mice) was 0.19 (0.006–6.1). For the same molecule, the “Body Temperature ED50 (± SEM)” value (ICR mice [1]; male ICR mice) was 0.70 (0.22–2.26), the “effect on ring immobility” value (ICR mice [2]) was “clear and significant dose-dependent increases in ring immobility” and the “greater potency than THC, catalepsy” value (ICR mice [2]; ICR mice, range across sexes) was 7- to 15 fold. For the same molecule, the “Ring Immobility ED50 (± SEM)” value (ICR mice [2]; female ICR mice) was 0.16 (out of range), the “Ring Immobility ED50 (± SEM)” value (ICR mice [2]; male ICR mice) was 0.57 (0.07–4.57) and the “effect on locomotor activity” value (ICR mice [3]) was “Neither drug significantly decreased locomotor activity”. For the same molecule, the “greater potency than THC in THC drug discrimination” value (C57BL/6J mice; C57Bl/6J mice, range across sexes) was 7- to 9 fold, the “more potent than THC in THC drug discrimination” value (C57BL/6J mice; female mice) was 7 fold and the “response rate compared to vehicle” value (C57BL/6J mice; female mice, subset n=8) was “but not in females”. For the same molecule, the “ED50 (± SEM), THC drug discrimination” value (C57BL/6J mice; female mice, subset n=8) was 0.28 mg/kg, the “more potent than THC in THC drug discrimination” value (C57BL/6J mice; male mice) was 9 fold and the “response rate compared to vehicle” value (C57BL/6J mice; male mice, subset n=8) was “significantly decreased by 3 mg/kg 11-OH-THC”. The “ED50 (± SEM), THC drug discrimination” value (C57BL/6J mice; male mice, subset n=8) was 0.24 mg/kg, the “substitution for the THC training dose” value (C57BL/6J mice) was “dose-dependently substituted for THC” and the “potency in female vs male rats” value (rats) was “about twice as potent in female than male rats”.

In the case of `CCCCCCC(C)(C)c1ccc([C@@H]2C[C@H](O)CC[C@H]2CCCO)c(O)c1` [CP55,940], the Ki (CB1 receptor [4]; female mice) is reported as 0.48 nM and the Ki (CB1 receptor [4]; male mice) is reported as 0.56 nM.

For `CCCCCc1cc(O)c2c(c1)OC(C)(C)[C@@H]1CCC(C(=O)O)=C[C@@H]21` [THC-COOH, 11-nor-9-carboxy-Δ^9-tetrahydrocannabinol], the cannabimimetic effects [5] is given as “lacks cannabimimetic effects”.

For `CCCCCc1cc(O)c2c(c1)OC(C)(C)[C@@H]1CCC(C)=C[C@@H]21` [THC, Δ^9-tetrahydrocanabinol], the “functional character in [35S]GTPγS assay” value (CB1 receptor [6]) was “partial agonists”, the “functional character in [35S]GTPγS assay” value (CB1 receptor [7]) was “partial agonists” and the “effect on body temperature” value (ICR mice [1]) was “decreases in body temperature”. The “effect on ring immobility” value (ICR mice [2]) was “clear and significant dose-dependent increases in ring immobility”, the “effect on locomotor activity” value (ICR mice [3]) was “Neither drug significantly decreased locomotor activity” and the “response rate compared to vehicle” value (C57BL/6J mice; all mice (15 female, 20 male), first and second THC dose-effect curves) was “significantly increased overall responding across both sexes at doses of 3 and 5.6 mg/kg during the first test and over a dose range of 3–10 mg/kg during the second test”. The “response rate compared to vehicle” value (C57BL/6J mice; female mice, subset n=8) was “but not in females”, the “response rate compared to vehicle” value (C57BL/6J mice; male mice, subset n=8) was “significantly decreased by 30 mg/kg THC” and the “substitution for the THC training dose” value (C57BL/6J mice) was “dose-dependently substituted for the 5.6 mg/kg training dose”. For the same molecule, the “more potent in female than in male rats” value (Sprague-Dawley rats; THC drug discrimination) was 2.8 fold, the “substitution for the THC training dose” value (Sprague-Dawley rats; rats of both sexes) was “dose-dependently substituted for the 1.7 mg/kg training dose in both sexes” and the “response rate compared to vehicle” value (Sprague-Dawley rats; rats, both sexes) was 3 mg/kg THC significantly decreased overall responding across both sexes.

With `Cc1c(C(=O)NN2CCCCC2)nn(-c2ccc(Cl)cc2Cl)c1-c1ccc(Cl)cc1` [rimonabant, 5-(4-chlorophenyl)-1-(2,4-dichlorophenyl)-4-methyl-N-(piperidin-1-yl)-1H-pyrazole-3-carboxamide] the “rightward shift of THC dose-effect curve” value (C57BL/6J mice; 1 mg/kg antagonist i.p. 10 min before THC, both sexes) was ~ 7 fold, the “effect of antagonist on substitution by 1 mg/kg 11-OH-THC” value (C57BL/6J mice; 1 mg/kg rimonabant or 3 mg/kg SR144528 i.p. 10 min prior, n=8/sex) was “blocked maximal substitution produced by 1 mg/kg 11-OH-THC” and the “response rate compared to vehicle” value (C57BL/6J mice; male mice, subset n=8) was “significantly suppressed compared to vehicle alone treatment”.
